# M1 antagonist = blocks the rat M1 muscarinic receptor response to acetylcholine; P08482; CHO-M1 cells, Fluo-4 calcium, ACh EC80 antagonist mode; stronger effect = lower value; B-score at 10 µM; hit rate 3.4% among 64,000;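 active = calcium fluorescence response, raw or row-and-column corrected B-score, differing from the plate sample mean either way at a set confidence level, mostly lower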
# M1 ag = M1 muscarinic receptor agonism; CHO-M1 cells, Fluo-4 calcium fluorescence, agonist mode; stronger effect = higher value; B-score at 10 µM; hit rate 3% among 64,000;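 active = fluorescence rise, raw or as B-score row- and column-corrected plate score, outside the 99.7% band of its plate's samples, either direction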
# S1P1 ag pot = activates or potentiates agonism at human S1P1 receptor; P21453; S1P1 CRE-bla cells, forskolin, beta-lactamase FRET, potentiator mode; S1P1 agonist co-added at EC20, 2 nM; 100% = saturating reference agonist, 0% = basal; activation, % at 9.5 µM; hit rate 0.57% among 56,000; AID 449;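 active = activation above a cutoff set at the mean activation of all tested compounds plus 3 SD, cut at about 54% in these data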;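 also: forskolin at 4 µM as EC80 and the EC20 agonist is SEW2871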
# Target sequence (P21453 whole entry, looked up): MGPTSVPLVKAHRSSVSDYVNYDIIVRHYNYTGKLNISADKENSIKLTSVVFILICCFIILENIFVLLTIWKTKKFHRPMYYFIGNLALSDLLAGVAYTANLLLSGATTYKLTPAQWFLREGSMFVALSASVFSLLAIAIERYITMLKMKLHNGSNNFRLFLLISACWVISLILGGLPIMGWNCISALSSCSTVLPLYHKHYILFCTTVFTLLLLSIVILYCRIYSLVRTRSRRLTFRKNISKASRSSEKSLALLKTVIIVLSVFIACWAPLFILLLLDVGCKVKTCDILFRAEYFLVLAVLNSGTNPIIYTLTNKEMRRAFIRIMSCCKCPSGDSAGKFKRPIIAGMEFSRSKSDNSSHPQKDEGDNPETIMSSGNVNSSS
# D1 allo mod = allosterically modulates the human D1 dopamine receptor. P21728. HEK293 D1, CRE-luciferase, dopamine EC30 potentiation; actives deviate in either direction. hit rate 5.9% among 58,000. B-score at 10 µM;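 active = luminescence count or its row- and column-corrected plate score outside the 99.7% band of the plate's sample wells, on either side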
# S1P3 ag = agonists of human S1P3 receptor | hit rate 0.1% among 60,000 | activation, % at 4.5 µM | AID 373 | S1P3 NFAT-BLA reporter cells, agonism, FRET ratio; relative to 1 µM S1P, basal subtracted | Q99500;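 active = activation above the screen-wide mean plus 3 SD, cut at about 4.5% in these data, passing the limit was not always enough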
#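 Benchmarks: high control 1 µM S1P / System: stable CHO line with human S1P3, Gα16, NFAT-BLA reporter / Dosing: single compound concentration, 4.5 µM final / Timing: 4 h compound at 37 °C, 2 h substrate at RT / Measured by: FRET β-lactamase substrate fluorescence, excitation 405 nm, 460/535 nm emission ratio, background-subtracted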
# M1 agonist conf = confirmation of rat M1 muscarinic receptor agonists; AID 1488; fluorescence change (max-min) at 10 µM; CHO-M1 cells, Fluo-4 calcium fluorescence, agonist mode; actives lie on both sides; shares compounds with M1 ag; hit rate 19% among 1,700;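 active = fluorescence change differs from the solvent-only DMSO control mean at a set confidence level in both duplicate runs; inconclusive = differs from solvent-only control mean in just one of two runs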;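 also: an EC20 dose of acetylcholine follows compound addition during the same imaging run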
# M4 agonist ctr = activates rat M4 receptor in counter-screen for M1 agonists | shares compounds with M1 ag | CHO M4/Gqi5 cells, Fluo-4 calcium fluorescence, agonist mode; actives lie on both sides | fluorescence change (max-min) at 10 µM | hit rate 9% among 1,700 | AID 1741;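 active = fluorescence change differing from the plate's solvent-only control wells at 99.7% confidence in both duplicates, whether higher or lower; inconclusive = differs from solvent controls in only one of two duplicates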
# Hits are given with their value; - = inactive; ? = inconclusive; . = no result shown. Compounds with a hit are over-represented: about 11% of the library has one in this group of screens.
SMILES,M1 antagonist,M1 ag,S1P1 ag pot,D1 allo mod,S1P3 ag,M1 agonist conf,M4 agonist ctr
COc1cc(C(=O)NCc2ccco2)cc(OC)c1OC,-,-,-,-,-,.,.
COc1ccc(-c2ccc(-c3noc(C4CCCCC4)n3)c(OC)n2)cc1,-,3.93,-,-,-,-,?
CCOC(=O)N1CCN(C(=O)CCC(=O)N2CCOc3ccc(C)cc32)CC1,-,-,-,-,-,.,.
CCCn1nc(C(=O)Nc2cccc(C(=O)OC)c2)c2ccccc2c1=O,-,5.69,-,-,-,-,-
COC(=O)COc1ccc(S(=O)(=O)NCc2ccncc2)cc1,-1.98,2.74,-,-,-,-,?
Cc1c(NC(=O)c2ccc3c(c2)OCO3)c(=O)n(-c2ccccc2)n1C,-,-,.,.,.,.,.
CCC1CCCCN1S(=O)(=O)c1ccc(C(=O)Nc2nnc(-c3ccccc3Cl)o2)cc1 (stereo not given),-,-,-,-,-,.,.
Cc1ccc(-n2c(C)nc3c(cnn3-c3ccc(F)cc3)c2=O)cc1C,-,3.5,-,-,-,-,?
CC(C)CCN1C(=O)c2ccc(C(=O)NCC3CCCO3)cc2C1=O (stereo not given),-,-,-,.,-,.,.
CCCCn1nc(NC(=O)c2cccs2)c2cc3cc(OC)ccc3nc21,-,6.4,-,-,-,-,-
O=C(C1CCCN(S(=O)(=O)c2cccc3cccnc23)C1)N1CCN(c2ccc(F)cc2)CC1 (stereo not given),-,2.71,-,-2.32,-,?,?
O=c1c2ccccc2c(/C=N/n2cnnc2)c(O)n1-c1ccccc1,-,9,-,-,-,149,123
CCn1c(N)c(C(=O)NCC2CCCO2)sc1=S (stereo not given),-,6.7,-,-,-,-,-
Cc1cc(O)c(C(C)C)cc1N=C1CSC(=O)N1,-,-,-,-,-,.,.
O=C(Nc1ccccc1)NC1(C(=O)NCCCN2CCOCC2)CCCCC1,-,4,-,-,-,?,-
COc1ccc(-c2nc(SCC(=O)NCc3ccco3)c(-c3ccccc3)[nH]2)cc1OC,-,5.8,.,-,.,-,-
O=c1oc2c3c4c(cc2c(C(F)(F)F)c1CCN1CCOCC1)CCCN4CCC3,-2.9,277,-,.,-,1525,1404
CCOC(=O)N1CCN(C(=O)c2cn(-c3ccc(C)c(C)c3)c(=O)c3ccccc23)CC1,-,-,.,.,.,.,.
Cc1nc2ccccc2c2oc(C(=O)NCc3ccc4c(c3)OCO4)cc12,-2,2.6,-,-,-,-,-
Cc1c(NC(=O)C(C)Sc2nnc(-c3ccccc3)o2)c(=O)n(-c2ccccc2)n1C (stereo not given),-,-,-,.,-,.,.
CCOC(=O)N1CCC(NC(=O)c2cc3ccccn3n2)CC1,-,-,-,-,-,.,.
Cc1ncoc1C(=O)Nc1cccc(Cl)c1,-,-,-,-,-,.,.
O=C1CC(NCc2ccc3c(c2)OCO3)C(=O)N1CCc1ccccc1 (stereo not given),.,.,-,-,-,.,.
CCN=C1SC(CC(=O)Nc2ccc(N3CCOCC3)cc2)C(=O)N1CC (stereo not given),-,2.8,-,-,-,?,-
CCOC(=O)C1CCCN(Cc2cc(Br)c(OC)cc2OC)C1 (stereo not given),-,7.9,.,-,-,-,?
SMILES,M1 antagonist,M1 ag,S1P1 ag pot,D1 allo mod,S1P3 ag,M1 agonist conf,M4 agonist ctr
CC(CCc1ccco1)NC(=O)CSc1cc(=O)n(C)c2ccccc12 (stereo not given),-,-,-,-,-,.,.
O=C(NCCCn1ccnc1)c1cc2c(s1)CCCCC2,-,-,-,-,-,.,.
CCCCCn1c(=N)n(CC(O)COc2ccccc2OC)c2ccccc21 (stereo not given),-,3.08,-,-5.83,-,-,-
C=CCc1ccccc1OCC(O)CN1CCN(Cc2ccc3c(c2)OCO3)CC1 (stereo not given),-5.44,6.9,-,-5.78,-,-,-
O=C(CCCc1nc(-c2ccccc2)no1)N1CCOCC1,-,-,-,-,-,.,.
COc1ccc(CCNC(=O)Cn2cnc3c(cnn3-c3ccccc3Cl)c2=O)cc1OC,-,-,-,-,-,.,.
COc1cc(NC(=O)c2nnn(Cc3ccc(SC)cc3)c2N)cc(OC)c1,-,-,-,-,-,.,.
COc1ccc(CNC(=O)CCc2c(C)nc3ncnn3c2C)cc1,-,-,-,-,-,.,.
COc1[nH]c(/N=C/c2ccccc2)c(C#N)c1C#N,-,10,-,-,-,?,-
CC1CCN(c2oc(-c3ccccc3Cl)nc2C#N)CC1,-,-,-,.,-,.,.
COc1ccc2[nH]c(=O)c(CN(CC3CCCO3)C(=O)Nc3ccc(F)cc3)cc2c1 (stereo not given),-4.29,11.2,-,-,-,-,-
O=C(O)CCCCCNCc1ccncc1,-,-,.,-,.,.,.
CCOc1ccc(CSC(CC(=O)O)C(=O)O)cc1 (stereo not given),-,-,-,-,-,.,.
CCc1[nH]nc2c1C1(CCN(C(=O)c3ccccc3)CC1)C(C#N)=C(N)O2,-,-,.,-,-,.,.
Cn1c(=O)[nH]c(=O)c2c1nc(SCC(O)CO)n2Cc1ccccc1Cl (stereo not given),-,-,-,-,-,.,.
COc1cc(Nc2cc(C)nc3ncnn23)cc(OC)c1OC,-,4.4,-,-,-,?,-
Cc1nnc(SCC(=O)Nc2nccs2)s1,-,-,-,-,-,.,.
CCOC(=O)C1CCCN(C(=O)CCC(=O)Nc2ccc3nc(N4CCOCC4)cc(C)c3c2)C1 (stereo not given),-,5.4,-,-,-,?,-
Cc1cccc(N2CCN(C(=O)n3ccnc3)CC2)c1C,-,-,-,-,-,.,.
COc1ccc(-n2c(Cc3cc(=O)[nH]c(=O)[nH]3)nnc2SCC(=O)N2CCCC2)cc1,-,3.5,-,-,-,-,-
COc1ccc(N2C(=O)CSC2c2ccncc2)cc1 (stereo not given),-,-,-,-,-,.,.
O=C(CCn1c(=O)oc2ccccc21)NCCN1CCc2ccccc2C1,-,3.3,-,-,-,-,-
Cc1ccccc1S(=O)(=O)Cc1ccc(C(=O)N2CCN(c3ccc(F)cc3)CC2)o1,-,3.21,-,-,-,-,-
CCN1C(=S)SC(=O)C1=C1C=C(C)N(Cc2ccco2)C(C)=C1,-,27,.,-,.,135,234
O=C(Nc1cccc(-c2nc3ncccc3o2)c1)c1cc2ccccc2o1,-,6,-,-,-,-,?
